Measurements: ChEMBL document CHEMBL1687920, “Structure-based discovery of inhibitors of microsomal prostaglandin E2 synthase-1, 5-lipoxygenase and 5-lipoxygenase-activating protein: promising hits for the development of new anti-inflammatory agents” (J Med Chem, 2011)

Key:
[1] = target: T1, Polyunsaturated fatty acid 5-lipoxygenase (Homo sapiens, UniProt P09917); experiment: Inhibition of human recombinant 5-lipoxygenase expressed in Escherichia coli MV1190 by cell free assay
T1 sequence (P09917 whole entry): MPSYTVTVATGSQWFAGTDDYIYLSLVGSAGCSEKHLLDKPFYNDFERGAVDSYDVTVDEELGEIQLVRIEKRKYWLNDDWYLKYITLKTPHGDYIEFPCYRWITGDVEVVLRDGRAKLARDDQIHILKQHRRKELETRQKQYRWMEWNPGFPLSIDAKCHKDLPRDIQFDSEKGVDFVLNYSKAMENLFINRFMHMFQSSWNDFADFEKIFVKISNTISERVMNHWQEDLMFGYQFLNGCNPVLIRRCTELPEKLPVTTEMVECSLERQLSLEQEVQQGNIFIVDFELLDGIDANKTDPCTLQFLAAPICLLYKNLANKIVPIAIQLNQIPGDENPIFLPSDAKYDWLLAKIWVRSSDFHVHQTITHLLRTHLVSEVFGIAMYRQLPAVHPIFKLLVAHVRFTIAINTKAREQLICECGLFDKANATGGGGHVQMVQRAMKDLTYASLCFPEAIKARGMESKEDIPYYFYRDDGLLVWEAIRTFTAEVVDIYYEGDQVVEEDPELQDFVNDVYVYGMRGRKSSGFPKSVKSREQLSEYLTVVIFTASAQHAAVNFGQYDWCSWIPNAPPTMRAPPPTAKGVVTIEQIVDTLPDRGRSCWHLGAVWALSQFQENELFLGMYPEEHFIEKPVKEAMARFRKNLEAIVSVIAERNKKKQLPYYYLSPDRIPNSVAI
Outline: (§1)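 Cell-free activity assay with isolated human recombinant 5-LO. Compounds screened at 30 μM in DMSO, with 0.3% v/v DMSO as vehicle and BWA4C as positive control. IC50 taken from concentration-response curves. Means ± SE, n = 4-5.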

[2] = target: T2, Polyunsaturated fatty acid 5-lipoxygenase (Homo sapiens) (UniProt P09917); experiment: Inhibition of human recombinant 5-lipoxygenase expressed in Escherichia coli MV1190 assessed as residual activity at 30 uM by cell free assay; outline: as §1
T2 sequence (whole entry): T1 sequence (P09917 whole entry)

[3] = target: T1, Polyunsaturated fatty acid 5-lipoxygenase; experiment: Inhibition of 5-lipoxygenase in human neutrophils
Outline: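 Human neutrophils stimulated with ionophore A23187 to probe FLAP-dependent 5-LO product formation. Compounds in DMSO (vehicle 0.3% v/v) screened at 30 μM and tested in concentration-response. A FLAP inhibitor served as control. n = 4-5 for the curves.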

[4] = target: T2, Polyunsaturated fatty acid 5-lipoxygenase (Homo sapiens); experiment: Inhibition of 5-lipoxygenase in human neutrophils assessed as residual activity at 10 uM; values are per cent of control
[5] = target: Prostaglandin E synthase / mPGES-1 (Homo sapiens) (UniProt O14684); experiment: Inhibition of Prostaglandin E2 synthase-1 in IL1-beta stimulated microsomal fraction of human A549 cell assessed as residual activity at 30 uM; conditions: Microsome
Chain of Prostaglandin E synthase / mPGES-1 (Homo sapiens) (O14684 whole entry, looked up): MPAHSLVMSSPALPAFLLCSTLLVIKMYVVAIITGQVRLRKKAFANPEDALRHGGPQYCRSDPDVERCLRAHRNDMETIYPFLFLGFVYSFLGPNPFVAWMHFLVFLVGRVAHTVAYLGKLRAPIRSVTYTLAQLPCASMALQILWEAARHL

[6] = target: T2, Polyunsaturated fatty acid 5-lipoxygenase (Homo sapiens); experiment: Inhibition of 5-lipoxygenase in human neutrophils assessed as residual activity at 30 uM; values are per cent of control
[7] = target: T2, Polyunsaturated fatty acid 5-lipoxygenase (Homo sapiens); experiment: Inhibition of human recombinant 5-lipoxygenase expressed in Escherichia coli MV1190 assessed as residual activity at 10 uM by cell free assay; values are per cent of control

Row | SMILES | IC50 [1] [µM] | remaining activity [2] [%] | IC50 [3] [µM] | residual activity [4] [%] | remaining activity [5] [%] | residual activity [6] [%] | residual activity [7] [%]
1 | CN(C)c1cccc2c(S(=O)(=O)Nc3ccc(-c4ccc(-c5cn(CCCc6ccccc6)nn5)cc4)cc3)cccc12 | 4.1 | 5.1 | 2.8 | 21.2 | 85 | – | –
2 | Oc1cccc(-c2ccc(-c3cn(CSc4ccccc4)nn3)cc2)c1 | 27 | 48.8 | 0.4 | 1.1 | 60.1 | – | –
3 | FC(F)(F)c1ccc(Cl)c(OCc2ccccc2-c2ccc(-c3cn(CCCc4ccccc4)nn3)cc2)c1 | 8.8 | 10.1 | > 30 | – | 91.9 | 52.7 | –
4 | O=C(OCc1cn(CSc2ccccc2)nn1)c1ccccc1 | > 30 | 80.8 | 9.3 | – | 76.1 | 14.6 | –
5 | Oc1ccc(-c2ccc(-c3cn(CSc4ccccc4)nn3)cc2)cc1 | > 30 | 62.3 | 0.9 | 34.8 | 89 | – | –
6 | c1ccc(CCCn2cc(-c3ccc(-c4ccccc4COc4cccc5ccccc45)cc3)nn2)cc1 | > 30 | 77.4 | > 30 | – | 96.8 | 79.9 | –
7 | O=C(O)c1ccc(Cn2cc(-c3ccc(-c4ccccc4)cc3)nn2)c([N+](=O)[O-])c1 | 6.7 | 20 | 9.2 | – | 12 | 20.1 | –
8 | O=C(O)c1ccc(S(=O)(=O)n2cc(-c3ccc(-c4ccccc4COc4cccc5ccccc45)cc3)nn2)cc1 | 0.8 | – | 0.6 | 3.5 | 59.8 | – | 13.6

The next lines start with the values.

Row | IC50 [1] [µM] | remaining activity [2] [%] | IC50 [3] [µM] | residual activity [4] [%] | remaining activity [5] [%] | residual activity [6] [%] | residual activity [7] [%] | SMILES
9 | > 30 | 78.4 | > 30 | – | 90 | 84.5 | – | Cc1ccccc1CCn1cc(-c2ccc(-c3ccccc3COc3cccc4ccccc34)cc2)nn1
10 | > 30 | 58.4 | > 30 | – | 73.6 | 70.2 | – | Oc1ccc(-c2ccc(-c3cn(CCCc4ccccc4)nn3)cc2)cc1
11 | > 30 | 82.9 | > 30 | – | 78.2 | 85.7 | – | c1ccc(CCCn2cc(-c3ccc(-c4cc5ccccc5c5ccccc45)cc3)nn2)cc1
12 | > 30 | 57.3 | 6 | 17.3 | 72.1 | – | – | O=Cc1ccc(-c2c(Cc3ccccc3)nnn2CSc2ccccc2)cc1
13 | > 30 | 82.5 | > 30 | – | 87.9 | 92.1 | – | Cc1ccccc1CCn1cc(-c2ccc(-c3ccccc3COc3cc(C(F)(F)F)ccc3Cl)cc2)nn1
14 | > 30 | 59.2 | > 30 | – | 88.7 | 70.1 | – | c1ccc(CCCn2cc(-c3ccc(-c4ccc(Oc5ccccc5)cc4)cc3)nn2)cc1
15 | > 30 | 60.7 | 1.7 | 22 | 98.2 | – | – | Cc1ccccc1CCn1cc(-c2ccc(-c3ccc(N)cc3)cc2)nn1
